Data set [1] has as its target T1, Bromodomain-containing protein 4 (Homo sapiens, UniProt O60885). Briefly: Binding affinity to 5FW-labeled BRD4 bromodomain 1 (unknown origin) expressed in Escherichia coli BL21(DE3) by PrOF NMR spectroscopic analysis. The essentials: (§1)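 BrdT samples also contain 3 mM DTT. Spectra recorded with compound present and absent at 500 MHz, 90° flip angle, 0.7 s relaxation delay, 0.1 s acquisition, 500 transients. The read-out is broadening or shift of the binding-pocket Trp resonance.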

Data set [2] has as its target T2, Nucleosome-remodeling factor subunit BPTF (Homo sapiens, UniProt Q12830). In words: Binding affinity to 5FW-labeled BPTF (unknown origin) by PrOF NMR spectroscopic analysis. The procedure, abridged: as §1
Data set [3] concerns the target T3, Bromodomain testis-specific protein (Homo sapiens, UniProt Q58F21). Briefly: Binding affinity to 5FW-labeled BRDT bromodomain 1 residue (unknown origin) expressed in Escherichia coli BL21(DE3) by PrOF NMR spectroscopic analysis.
The target of data set [4] is T3, Bromodomain testis-specific protein. Briefly: Binding affinity to 5FW-labeled BRDT bromodomain 1 W50 residue (unknown origin) expressed in Escherichia coli BL21(DE3) by PrOF NMR spectroscopic analysis. The essentials:
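5FW-BrdT(1) at 40–50 μM in 50 mM Tris, 100 mM NaCl, 3 mM DTT, pH 7.4, 5% D2O. The pocket Trp resonance is followed for broadening and for a new upfield peak as ligand is titrated.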

The target of data set [5] is T1, Bromodomain-containing protein 4. In words: Binding affinity to 5FW-labeled BRD4 bromodomain 1 (unknown origin) expressed in Escherichia coli BL21(DE3) up to 50 uM by PrOF NMR spectroscopic analysis. The essentials:
as §1

Data set [6] concerns the target Bromodomain and WD repeat-containing protein 1 (Homo sapiens) (UniProt Q9NSI6). In words: Inhibition of human WDR9 bromodomain 2 (1310 to 1430 residues) expressed bacterial expression system at 20 uM by bromoscan assay.
Data set [7] has as its target T1, Bromodomain-containing protein 4. Briefly: Inhibition of BRD4 bromodomain in human MM1S cells assessed as upregulation of p21Cip1 levels up to 10 uM after 6 hrs by Western blot analysis. It counts as cell-based. The essentials: (§2)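 MM1.S cells (1×10^6 per well) are treated with increasing inhibitor concentrations for 6 h, then lysed with protease/phosphatase inhibitors and 5 mM EDTA at 4 °C. Lysates are resolved by SDS-PAGE and immunoblotted for c-Myc and p21Cip1, with vinculin as loading reference and chemiluminescent detection.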
In general terms: A western blot detects proteins with antibodies after separation by electrophoresis.

The subject of data set [8] is MM1.S. Briefly: Cytotoxicity against human MM1S cells assessed as reduction in cell viability up to 10 uM after 72 hrs by MTT assay. In kind it is functional, cell-based. The essentials: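 MM1.S cells are grown in RPMI-1640 with 10% FBS at 37 °C and 5% CO2. About 20,000 cells per well are exposed to compound or 0.1% DMSO vehicle for 72 h, with 6 replicates per concentration. MTT (2 mg/ml) is added for 3 h at 37 °C and formazan is dissolved in DMSO. A540 is read and IC50 is fitted.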
A general note: Formazan colour is commonly taken as a measure of viable cells.

Data set [9] is described as follows: Stability in DMSO at -20 degC by ESI-MS analysis. It counts as physicochemical.
The target of data set [10] is T3, Bromodomain testis-specific protein. In words: Inhibition of BRDT bromodomain 2 (unknown origin) by fluorescence anisotropy assay. A general note: In fluorescence polarisation assays a small probe gives low polarisation when free and higher when bound to something large.
For data set [11] the target is unchanged. In words: Binding affinity to human BRDT bromodomain 1 (21 to 137 residues) expressed in bacterial expression system by q-PCR-based bromoscan assay. The essentials:
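BromoScan direct titration against BrdT(1), giving a dissociation constant Kd.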

The target of data set [12] is T1, Bromodomain-containing protein 4. Briefly: Inhibition of BI-BODIPY binding to BRD4 bromodomain 1 (42 to 168 residues)(unknown origin) expressed in Escherichia coli BL21(DE3) by fluorescence anisotropy assay. The procedure, abridged:
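Competition fluorescence anisotropy in 50 mM Tris, 100 mM NaCl, pH 7.4, 4 mM CHAPS, 0.5% DMSO; BrdT also contains 3 mM DTT. Tracer BI-BODIPY is at 0.025 μM. Protein is set at the level giving 80% tracer bound. Ex 485/em 535. A four-parameter IC50 is converted to Ki by a Cheng-Prusoff variant, from ≥3 independent experiments.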

For data set [13], the target named is CREB-binding protein (Homo sapiens) (UniProt Q92793). In words: Inhibition of human CBP bromodomain (1081 to 1197 residues) expressed bacterial expression system at 20 uM by bromoscan assay.
For data set [14], the target named is T1, Bromodomain-containing protein 4. Briefly: Inhibition of acetylated histone4 (1 to 21 residues) binding to His-tagged BRD4 bromodomain 1 (42 to 168 residues) (unknown origin) expressed in Escherichia coli BL21(DE3) after 1 hr by alpha screen assay. The procedure, abridged: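 Run by Reaction Biology as AlphaScreen of Brd4(1) binding to acetylated histone H4 (1-21) peptide, at a constant 1% DMSO, with a reference BET inhibitor as positive control.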

The target of data set [15] is T3, Bromodomain testis-specific protein. Briefly: Binding affinity to BRDT bromodomain 1 (29 to 134 residues)(unknown origin) expressed in Escherichia coli BL21(DE3) assessed as change in melting temperature at 150 uM at 25 to 75 degC after 5 mins by SYPRO orange dye based differential scanning fluorimetric analysis. The procedure, abridged: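 DSF with 10 μM BrdT(1) in 50 mM HEPES pH 7.5, 100 mM NaCl, with 5x SYPRO Orange. The 8-point dose range is 1250–9 μM at 2.5% DMSO, run in duplicate. After 5 min at 25 °C, samples are heated from 25 to 75 °C in 0.2 °C steps. Tm is the peak of the negative first derivative. ΔTm is taken against the DMSO control. Plates with Z' below 0.5 are excluded.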

The target in data set [16] is Histone acetyltransferase p300 (Homo sapiens) (UniProt Q09472). Briefly: Inhibition of human P300 bromodomain (1040 to 1161 residues) expressed bacterial expression system at 20 uM by bromoscan assay.
Data set [17] concerns the target T1, Bromodomain-containing protein 4. Briefly: Binding affinity to 5FW-labeled BRD4 bromodomain 1 (unknown origin) expressed in Escherichia coli BL21(DE3) up to 50 uM in presence of serum by PrOF NMR spectroscopic analysis.
For data set [18] the target is unchanged. In words: Inhibition of biotin-labeled (+)-JQ1 binding to His-tagged BRD4 bromodomain 1 (42 to 168 residues) (unknown origin) expressed in Escherichia coli BL21(DE3) after 1 hr by alpha screen assay. The procedure, abridged:
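AlphaScreen in 50 mM HEPES, 150 mM NaCl, 0.01% Tween-20, 0.1% BSA, pH 7.4. Final concentrations are His-Brd4(1) 0.020 μM, biotinylated JQ1 probe 0.010 μM, and Ni acceptor and streptavidin donor beads each at 10 μg/ml. Compounds are added as a 10-point 1:√10 dilution. Plates are incubated 1 h at room temperature in low light.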

The target of data set [19] is T2, Nucleosome-remodeling factor subunit BPTF. Briefly: Binding affinity to 5FW-labeled BPTF (unknown origin) up to 500 uM by PrOF NMR spectroscopic analysis. The procedure, abridged:
as §1

For data set [20], the target named is SWI/SNF-related matrix-associated actin-dependent regulator of chromatin subfamily A member 2 (Homo sapiens) (UniProt P51531). In words: Inhibition of human SMARCA2 bromodomain (1337 to 1486 residues) expressed bacterial expression system at 20 uM by bromoscan assay.
The target of data set [21] is T1, Bromodomain-containing protein 4. In words: Binding affinity to human BRD4 bromodomain 1 (44 to 168 residues) expressed in bacterial expression system by qPCR-based bromoscan assay.
Data set [22] has the same target. In words: Inhibition of BRD4 bromodomain in human MM1S cells assessed as reduction in c-Myc levels up to 10 uM after 6 hrs by Western blot analysis. It counts as cell-based. The procedure, abridged: as §2
For data set [23], the target named is T3, Bromodomain testis-specific protein. Briefly: Inhibition of biotin-labeled (+)-JQ1 binding to His-tagged BRDT bromodomain 1 (29 to 134 residues) (unknown origin) expressed in Escherichia coli BL21(DE3) after 1 hr by alpha screen assay. The essentials:
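Competition AlphaScreen: His-BrdT(1) 0.020 μM with Ni-acceptor beads 10 μg/ml and biotinylated probe 0.010 μM, in 50 mM HEPES, 150 mM NaCl, 0.01% Tween-20, 0.1% BSA, pH 7.4. Compounds pin-transferred as a 10-point 1:√10 dilution, then streptavidin donor beads 10 μg/ml added. Incubation 1 h at room temperature in low light.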

Data set [24] has the same target. In words: Inhibition of BI-BODIPY binding to BRDT bromodomain 1 (29 to 134 residues) (unknown origin) expressed in Escherichia coli BL21(DE3) by fluorescence anisotropy assay.

The source made the active and inactive calls. The calls are words filed in the database; no cut-off is given here.

In general, Kd refers to the equilibrium constant for the complex coming apart. A lower Kd goes with tighter binding. What is called inhibition is the share of the control response that was lost under treatment. What is called Ki is a dissociation constant, usually derived from enzyme kinetics or from competition with a known ligand. In general, IC50 refers to the midpoint of a concentration-inhibition curve. Read a high IC50 as lower potency. For orientation: ΔTm means the shift of the melting midpoint relative to a reference.

Chain of Bromodomain and WD repeat-containing protein 1 (Homo sapiens) (Q9NSI6 whole entry, the tested form may be a part): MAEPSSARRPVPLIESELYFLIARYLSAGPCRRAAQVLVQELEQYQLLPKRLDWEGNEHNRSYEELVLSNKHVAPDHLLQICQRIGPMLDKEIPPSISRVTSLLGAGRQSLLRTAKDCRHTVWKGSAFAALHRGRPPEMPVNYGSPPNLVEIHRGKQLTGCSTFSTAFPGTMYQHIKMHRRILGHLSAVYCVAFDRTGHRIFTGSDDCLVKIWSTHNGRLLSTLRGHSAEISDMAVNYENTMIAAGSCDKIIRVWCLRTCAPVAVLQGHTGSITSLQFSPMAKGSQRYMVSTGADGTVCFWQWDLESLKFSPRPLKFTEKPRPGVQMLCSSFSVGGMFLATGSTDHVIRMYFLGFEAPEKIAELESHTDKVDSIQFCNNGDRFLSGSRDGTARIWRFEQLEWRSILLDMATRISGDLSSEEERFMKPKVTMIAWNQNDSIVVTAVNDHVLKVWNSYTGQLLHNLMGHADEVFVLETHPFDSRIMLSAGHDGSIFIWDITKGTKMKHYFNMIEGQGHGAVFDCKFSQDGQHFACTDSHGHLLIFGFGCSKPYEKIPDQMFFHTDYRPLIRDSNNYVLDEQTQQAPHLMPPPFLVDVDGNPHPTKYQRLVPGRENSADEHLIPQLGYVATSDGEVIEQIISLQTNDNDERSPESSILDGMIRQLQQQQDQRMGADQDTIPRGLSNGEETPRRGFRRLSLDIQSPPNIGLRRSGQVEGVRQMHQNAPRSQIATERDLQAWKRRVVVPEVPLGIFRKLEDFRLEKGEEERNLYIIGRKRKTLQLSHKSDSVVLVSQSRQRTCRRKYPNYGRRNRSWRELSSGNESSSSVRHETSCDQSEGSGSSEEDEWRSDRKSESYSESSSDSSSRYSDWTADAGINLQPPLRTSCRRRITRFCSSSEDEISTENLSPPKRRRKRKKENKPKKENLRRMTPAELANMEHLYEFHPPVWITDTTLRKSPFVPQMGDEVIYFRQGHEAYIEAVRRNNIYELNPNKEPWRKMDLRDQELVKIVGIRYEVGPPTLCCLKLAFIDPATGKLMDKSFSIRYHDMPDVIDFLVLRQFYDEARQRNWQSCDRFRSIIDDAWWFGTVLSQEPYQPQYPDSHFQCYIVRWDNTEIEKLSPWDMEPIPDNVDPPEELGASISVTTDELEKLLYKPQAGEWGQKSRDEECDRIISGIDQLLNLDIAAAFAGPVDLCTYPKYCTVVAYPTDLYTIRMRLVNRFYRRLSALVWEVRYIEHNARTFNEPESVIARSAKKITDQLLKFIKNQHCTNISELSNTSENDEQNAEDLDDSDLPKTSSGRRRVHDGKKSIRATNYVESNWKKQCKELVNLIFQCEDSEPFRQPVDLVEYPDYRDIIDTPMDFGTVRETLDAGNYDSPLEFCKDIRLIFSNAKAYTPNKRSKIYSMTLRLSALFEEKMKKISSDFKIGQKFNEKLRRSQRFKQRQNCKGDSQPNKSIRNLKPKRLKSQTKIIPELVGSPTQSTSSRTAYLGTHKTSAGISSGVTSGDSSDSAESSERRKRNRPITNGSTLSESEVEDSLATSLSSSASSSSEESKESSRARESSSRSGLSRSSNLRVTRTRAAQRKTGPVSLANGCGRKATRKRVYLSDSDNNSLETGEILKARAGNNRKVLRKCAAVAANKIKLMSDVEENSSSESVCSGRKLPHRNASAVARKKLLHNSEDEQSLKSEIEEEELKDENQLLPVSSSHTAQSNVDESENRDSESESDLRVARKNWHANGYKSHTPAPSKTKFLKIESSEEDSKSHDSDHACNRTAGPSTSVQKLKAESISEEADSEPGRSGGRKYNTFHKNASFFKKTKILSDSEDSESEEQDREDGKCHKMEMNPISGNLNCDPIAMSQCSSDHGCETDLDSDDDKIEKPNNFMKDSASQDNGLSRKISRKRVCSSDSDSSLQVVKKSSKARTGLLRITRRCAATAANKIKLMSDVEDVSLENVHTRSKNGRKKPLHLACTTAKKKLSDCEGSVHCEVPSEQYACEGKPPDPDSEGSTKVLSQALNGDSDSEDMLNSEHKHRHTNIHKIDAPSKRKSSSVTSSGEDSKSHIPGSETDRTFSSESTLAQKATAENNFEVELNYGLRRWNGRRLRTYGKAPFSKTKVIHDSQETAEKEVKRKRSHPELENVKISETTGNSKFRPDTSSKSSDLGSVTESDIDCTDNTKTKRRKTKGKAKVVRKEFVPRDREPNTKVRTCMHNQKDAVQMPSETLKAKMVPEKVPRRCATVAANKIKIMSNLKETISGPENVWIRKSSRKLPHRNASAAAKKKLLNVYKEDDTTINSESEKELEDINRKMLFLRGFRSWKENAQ
Chain of SWI/SNF-related matrix-associated actin-dependent regulator of chromatin subfamily A member 2 (Homo sapiens) (P51531 whole entry, the tested form may be a part): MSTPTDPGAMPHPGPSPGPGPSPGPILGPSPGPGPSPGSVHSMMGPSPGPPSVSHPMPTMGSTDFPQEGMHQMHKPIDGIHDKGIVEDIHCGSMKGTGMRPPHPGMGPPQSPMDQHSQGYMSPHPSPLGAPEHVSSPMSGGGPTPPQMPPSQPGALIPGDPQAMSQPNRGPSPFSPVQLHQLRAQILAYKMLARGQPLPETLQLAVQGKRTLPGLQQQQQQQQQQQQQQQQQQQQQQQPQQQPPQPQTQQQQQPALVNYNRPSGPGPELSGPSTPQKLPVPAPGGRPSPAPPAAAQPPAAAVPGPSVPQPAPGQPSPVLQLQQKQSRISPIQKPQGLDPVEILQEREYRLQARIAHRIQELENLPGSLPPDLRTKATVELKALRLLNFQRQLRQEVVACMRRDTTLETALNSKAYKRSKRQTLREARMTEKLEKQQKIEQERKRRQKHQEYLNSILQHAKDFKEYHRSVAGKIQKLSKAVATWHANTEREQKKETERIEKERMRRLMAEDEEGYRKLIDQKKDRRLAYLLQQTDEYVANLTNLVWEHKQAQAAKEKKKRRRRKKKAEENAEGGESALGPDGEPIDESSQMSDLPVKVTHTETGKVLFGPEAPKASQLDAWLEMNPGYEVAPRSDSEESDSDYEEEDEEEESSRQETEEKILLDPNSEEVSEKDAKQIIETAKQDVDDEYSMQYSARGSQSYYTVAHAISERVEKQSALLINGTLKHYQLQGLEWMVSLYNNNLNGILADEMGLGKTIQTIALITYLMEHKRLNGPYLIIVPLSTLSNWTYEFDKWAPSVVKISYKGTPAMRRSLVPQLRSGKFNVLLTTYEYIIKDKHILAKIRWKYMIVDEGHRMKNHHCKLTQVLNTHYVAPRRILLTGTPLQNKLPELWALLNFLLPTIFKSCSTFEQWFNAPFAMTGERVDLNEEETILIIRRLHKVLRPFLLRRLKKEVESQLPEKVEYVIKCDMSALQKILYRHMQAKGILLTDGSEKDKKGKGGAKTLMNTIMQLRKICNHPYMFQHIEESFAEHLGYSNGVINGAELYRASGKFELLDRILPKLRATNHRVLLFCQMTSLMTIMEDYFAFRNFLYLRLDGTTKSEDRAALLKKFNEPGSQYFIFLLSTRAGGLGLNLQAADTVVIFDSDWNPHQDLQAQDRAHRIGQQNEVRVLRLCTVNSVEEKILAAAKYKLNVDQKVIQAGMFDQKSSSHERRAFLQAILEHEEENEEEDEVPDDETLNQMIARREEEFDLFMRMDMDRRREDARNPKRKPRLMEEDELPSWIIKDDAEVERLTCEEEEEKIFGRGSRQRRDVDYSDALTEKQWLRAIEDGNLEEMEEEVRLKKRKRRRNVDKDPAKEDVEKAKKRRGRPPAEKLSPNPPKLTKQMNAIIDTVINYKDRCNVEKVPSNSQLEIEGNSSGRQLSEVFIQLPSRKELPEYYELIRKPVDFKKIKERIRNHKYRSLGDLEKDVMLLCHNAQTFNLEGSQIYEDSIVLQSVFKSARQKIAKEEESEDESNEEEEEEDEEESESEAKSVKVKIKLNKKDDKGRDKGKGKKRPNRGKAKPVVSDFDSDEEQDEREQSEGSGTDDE

`CCn1c(N)cc(=O)[nH]c1=O`: the Kd in data set [1] is 660 µM; in data set [2], 6800 µM; in data set [3], 1500 µM; in data set [4], 1500 µM.

Take `CCn1c2c(c(=O)[nH]c1=O)C(c1ccc(C)cc1)C1=C(COC1=O)N2` (stereo not given): the result in [5] and in [17] was Active. The inhibition turned out to be 72% in data set [6], 68% in data set [13], 66% in data set [16] and 71% in data set [20]. In addition, the inhibition entry in [7] and in [22] was “inactive” in each case. Further, the result in [8] and in [19] was inactive. In addition, the Stability result in [9] is given as “Stable”. For the same molecule, the inhibitory constant (Ki) in data set [10] was ≤ 0.45 µM; in data set [12], 0.37 µM; in data set [24], 0.69 µM. The dissociation constant Kd was determined as 1.6 µM in [11] and 0.84 µM in [21]. Also, the IC50 in data set [14] came out at 0.9 µM; in [18], 1 µM; in [23] it was 2.3 µM; in data set [24], 5.2 µM. The ΔTm in data set [15] was found to be 4.8 °C.
